Activity calls are given as the source filed them. The calls are words filed in the database; no cut-off is given here.
How the values were obtained:
CCRF-CEM = assay: Anticancer activity against human CCRF-CEM cells assessed as cell growth inhibition incubated for 48 hrs by sulforhodamine B assay; format: functional
A549 = assay: Anticancer activity against human A549 cells assessed as cell growth inhibition incubated for 48 hrs by SRB method; format: functional
How it was run: (§1)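 NCI-60 panel (DTP). Cells in RPMI 1640 with 5% FBS, 2 mM L-glutamine, seeded at 5,000–40,000 per well by doubling time and preincubated 24 h at 37 °C, 5% CO2. Time-zero plates TCA-fixed. DMSO stocks diluted in medium with gentamicin, tested at 100 μM, 10 μM, 1 μM, 0.1 μM and 10 nM for 48 h. Cells fixed with cold TCA, stained with SRB, absorbance read at 515 nm.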

HOP-62 = assay: Anticancer activity against human HOP-62 cells assessed as cell growth inhibition incubated for 48 hrs by SRB method; format: functional; how it was run: as §1
OV-MD-231 [1] = assay: Antiproliferative activity against human OV-MD-231 cells assessed as inhibition of cell proliferation at 0.5 to 5 uM measured over 4 to 5 days by bromodeoxyuridine incorporation assay; format: functional, cell-based; conditions: dose 0.5-5 µM, time 4-5 day
How it was run: (§2)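 Seeded at 500–1000 cells/well, with treatment started one day after plating. Cells were exposed to a range of concentrations for 4–5 days, six wells per condition, and proliferation was read by BrdU incorporation ELISA. Data average two experiments of six technical replicates, and 2–4 biological replicates were run.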

TMD-231 = assay: Antiproliferative activity against human TMD-231 cells assessed as inhibition of cell proliferation at 0.5 to 5 uM measured over 4 to 5 days by bromodeoxyuridine incorporation assay; format: functional, cell-based; conditions: dose 0.5-5 µM, time 4-5 day; how it was run: as §2
HL-60(TB) = assay: Anticancer activity against human HL-60(TB) cells assessed as cell growth inhibition incubated for 48 hrs by SRB method; format: functional
NCI-H226 = assay: Anticancer activity against human NCI-H226 cells assessed as cell growth inhibition incubated for 48 hrs by SRB method; format: functional; how it was run: as §1
HCC 2998 = assay: Anticancer activity against human HCC 2998 cells assessed as cell growth inhibition incubated for 48 hrs by SRB method; format: functional; how it was run: as §1
SW-620 = assay: Anticancer activity against human SW-620 cells assessed as cell growth inhibition incubated for 48 hrs by SRB method; format: functional
SNB-19 = assay: Anticancer activity against human SNB-19 cells assessed as cell growth inhibition incubated for 48 hrs by SRB method; format: functional; how it was run: as §1
SNB-75 = assay: Anticancer activity against human SNB-75 cells assessed as cell growth inhibition incubated for 48 hrs by SRB method; format: functional
MDA-MB-435 = assay: Anticancer activity against human MDA-MB-435 cells assessed as cell growth inhibition incubated for 48 hrs by SRB method; format: functional; how it was run: as §1
UACC-257 = assay: Anticancer activity against human UACC-257 assessed as cell growth inhibition incubated for 48 hrs by SRB method; format: functional
How it was run: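 NCI-60 panel, SRB assay. Cells grown in RPMI 1640 with 5% FBS and 2 mM L-glutamine, seeded at 5,000–40,000 cells/well depending on doubling time, and preincubated 24 h at 37 °C with 5% CO2. Time-zero plates were TCA-fixed. Compounds came from DMSO stocks and were tested at 100 μM, 10 μM, 1 μM, 0.1 μM and 10 nM for 48 h. Cells were fixed with cold TCA and stained with 0.4% SRB, and the dye was solubilized in 10 mM Tris base with A515 read.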

RXF 393 = assay: Anticancer activity against human RXF 393 cells assessed as cell growth inhibition incubated for 48 hrs by SRB method; format: functional; how it was run: as §1
MDA-MB-468 = assay: Anticancer activity against human MDA-MB-468 cells assessed as cell growth inhibition incubated for 48 hrs by SRB method; format: functional; how it was run: as §1
[2] = molecular target: Inhibitor of nuclear factor kappa-B kinase subunit beta (Homo sapiens) (UniProt O14920); assay: Inhibition of IKKbeta-mediated NFkappaB activation in human M9-ENL1 cells assessed as inhibition of phosphorylation of p65 at SER-536 residue at 2.5 to 10 uM by immunoblotting analysis; format: cell-based; conditions: dose 2.5-10 µM
Chain of Inhibitor of nuclear factor kappa-B kinase subunit beta (Homo sapiens) (O14920 whole entry): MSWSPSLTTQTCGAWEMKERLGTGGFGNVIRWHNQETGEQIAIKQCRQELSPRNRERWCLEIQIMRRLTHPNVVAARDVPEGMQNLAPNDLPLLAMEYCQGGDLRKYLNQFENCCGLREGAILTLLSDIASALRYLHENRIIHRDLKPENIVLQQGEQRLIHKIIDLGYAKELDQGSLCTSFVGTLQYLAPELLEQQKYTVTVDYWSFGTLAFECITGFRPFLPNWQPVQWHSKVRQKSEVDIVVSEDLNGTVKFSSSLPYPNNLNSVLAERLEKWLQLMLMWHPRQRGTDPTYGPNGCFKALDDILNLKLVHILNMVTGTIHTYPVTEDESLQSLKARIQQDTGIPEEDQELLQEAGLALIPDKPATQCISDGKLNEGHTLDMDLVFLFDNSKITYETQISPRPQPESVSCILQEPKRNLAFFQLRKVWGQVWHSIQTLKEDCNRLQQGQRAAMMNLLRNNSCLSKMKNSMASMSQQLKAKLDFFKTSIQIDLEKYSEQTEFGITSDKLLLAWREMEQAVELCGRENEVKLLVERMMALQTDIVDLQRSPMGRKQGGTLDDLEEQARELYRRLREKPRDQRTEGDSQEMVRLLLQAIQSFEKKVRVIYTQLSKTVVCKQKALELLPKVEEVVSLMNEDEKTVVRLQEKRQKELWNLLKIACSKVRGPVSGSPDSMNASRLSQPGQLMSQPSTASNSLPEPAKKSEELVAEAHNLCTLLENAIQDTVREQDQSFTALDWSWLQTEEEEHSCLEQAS
How it was run: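 Primary M9-ENL AML cells were exposed for 6 h to 2.5, 5.0 and 10 μM, with PTL as reference. Lysates were run on 8–10% SDS-PAGE and transferred to PVDF. Blots were blocked in 5% milk/TBST and probed for phospho-p65 (Ser536). Analyses were done in triplicate.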

SUM149PT = assay: Antiproliferative activity against human SUM149PT cells assessed as inhibition of cell proliferation measured over 4 to 5 days by bromodeoxyuridine incorporation assay; format: functional, cell-based; how it was run: as §2
[3] = molecular target: Transcription factor p65 (Homo sapiens) (UniProt Q04206); assay: Inhibition of TNFalpha-induced phosphorylation of p65 in human SUM149PT cells at 2 uM by ELISA assay; format: cell-based
Chain of Transcription factor p65 (Homo sapiens) (Q04206 whole entry): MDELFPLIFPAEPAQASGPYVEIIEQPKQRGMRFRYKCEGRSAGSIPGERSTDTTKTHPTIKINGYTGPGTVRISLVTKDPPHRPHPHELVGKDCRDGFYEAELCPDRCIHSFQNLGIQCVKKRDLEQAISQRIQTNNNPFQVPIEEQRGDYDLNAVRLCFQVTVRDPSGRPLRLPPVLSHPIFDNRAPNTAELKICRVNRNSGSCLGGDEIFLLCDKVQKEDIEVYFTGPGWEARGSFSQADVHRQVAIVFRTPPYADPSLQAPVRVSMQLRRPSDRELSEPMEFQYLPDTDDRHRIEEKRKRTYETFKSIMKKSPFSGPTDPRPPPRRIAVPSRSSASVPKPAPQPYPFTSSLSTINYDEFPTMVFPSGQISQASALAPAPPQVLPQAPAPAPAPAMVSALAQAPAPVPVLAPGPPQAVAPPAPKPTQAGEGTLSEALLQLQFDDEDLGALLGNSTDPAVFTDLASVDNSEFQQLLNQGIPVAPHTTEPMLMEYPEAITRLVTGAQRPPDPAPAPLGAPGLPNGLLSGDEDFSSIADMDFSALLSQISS

[4] = molecular target: Transcription factor p65 (Homo sapiens) (UniProt Q04206); assay: Inhibition of TNFalpha-induced p65 phosphorylation in human OV-MD-231 cells at 2 uM by ELISA assay; format: cell-based
[5] = molecular target: Inhibitor of nuclear factor kappa-B kinase subunit alpha (Homo sapiens) (UniProt O15111); assay: Inhibition of TNFalpha-induced IkKalpha in human SUM149PT cells at 0.5 to 2 uM by ELISA assay; format: cell-based; conditions: dose 0.5-2 µM
Chain of Inhibitor of nuclear factor kappa-B kinase subunit alpha (Homo sapiens) (O15111 whole entry): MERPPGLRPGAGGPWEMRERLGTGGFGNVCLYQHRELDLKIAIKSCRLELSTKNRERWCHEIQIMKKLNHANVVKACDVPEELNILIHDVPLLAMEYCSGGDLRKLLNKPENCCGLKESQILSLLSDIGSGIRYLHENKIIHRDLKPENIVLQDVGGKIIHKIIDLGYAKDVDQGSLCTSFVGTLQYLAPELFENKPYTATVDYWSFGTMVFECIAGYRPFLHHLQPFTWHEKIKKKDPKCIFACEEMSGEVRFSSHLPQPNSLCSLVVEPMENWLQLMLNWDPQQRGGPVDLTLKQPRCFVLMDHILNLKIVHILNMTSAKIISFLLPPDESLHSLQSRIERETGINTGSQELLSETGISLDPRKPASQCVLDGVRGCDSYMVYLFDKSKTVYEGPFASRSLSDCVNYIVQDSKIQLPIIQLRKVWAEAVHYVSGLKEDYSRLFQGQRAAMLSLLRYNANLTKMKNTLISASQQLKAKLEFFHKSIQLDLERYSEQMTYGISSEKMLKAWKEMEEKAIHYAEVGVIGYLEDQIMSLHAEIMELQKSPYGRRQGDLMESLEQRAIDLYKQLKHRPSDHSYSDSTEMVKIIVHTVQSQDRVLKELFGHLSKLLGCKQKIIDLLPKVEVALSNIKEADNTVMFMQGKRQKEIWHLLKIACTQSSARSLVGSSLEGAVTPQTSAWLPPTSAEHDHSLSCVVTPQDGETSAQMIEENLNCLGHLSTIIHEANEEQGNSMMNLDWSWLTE

OV-MD-231 [6] = assay: Inhibition of NFkB binding with DNA in human […] cells assessed as reduction in NFkB-DNA binding at 2 uM measured over 3 hrs by electrophoretic mobility shift assay; format: cell-based
How it was run: (§3)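 Cells were exposed to 0.5 and 2.0 μM for 3 h. EMSA was run on whole-cell lysates with 32P-labelled probes carrying NF-κB binding sites, and an SP-1 probe served as the specificity control.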

[7] = molecular target: Nuclear factor NF-kappa-B p100 subunit (Homo sapiens) (UniProt Q00653); assay: Inhibition of NFkB binding with DNA in human SUM149PT cells assessed as reduction in NFkB-DNA binding at 2 uM measured over 3 hrs by electrophoretic mobility shift assay; format: cell-based; how it was run: as §3
Chain of Nuclear factor NF-kappa-B p100 subunit (Homo sapiens) (Q00653 whole entry): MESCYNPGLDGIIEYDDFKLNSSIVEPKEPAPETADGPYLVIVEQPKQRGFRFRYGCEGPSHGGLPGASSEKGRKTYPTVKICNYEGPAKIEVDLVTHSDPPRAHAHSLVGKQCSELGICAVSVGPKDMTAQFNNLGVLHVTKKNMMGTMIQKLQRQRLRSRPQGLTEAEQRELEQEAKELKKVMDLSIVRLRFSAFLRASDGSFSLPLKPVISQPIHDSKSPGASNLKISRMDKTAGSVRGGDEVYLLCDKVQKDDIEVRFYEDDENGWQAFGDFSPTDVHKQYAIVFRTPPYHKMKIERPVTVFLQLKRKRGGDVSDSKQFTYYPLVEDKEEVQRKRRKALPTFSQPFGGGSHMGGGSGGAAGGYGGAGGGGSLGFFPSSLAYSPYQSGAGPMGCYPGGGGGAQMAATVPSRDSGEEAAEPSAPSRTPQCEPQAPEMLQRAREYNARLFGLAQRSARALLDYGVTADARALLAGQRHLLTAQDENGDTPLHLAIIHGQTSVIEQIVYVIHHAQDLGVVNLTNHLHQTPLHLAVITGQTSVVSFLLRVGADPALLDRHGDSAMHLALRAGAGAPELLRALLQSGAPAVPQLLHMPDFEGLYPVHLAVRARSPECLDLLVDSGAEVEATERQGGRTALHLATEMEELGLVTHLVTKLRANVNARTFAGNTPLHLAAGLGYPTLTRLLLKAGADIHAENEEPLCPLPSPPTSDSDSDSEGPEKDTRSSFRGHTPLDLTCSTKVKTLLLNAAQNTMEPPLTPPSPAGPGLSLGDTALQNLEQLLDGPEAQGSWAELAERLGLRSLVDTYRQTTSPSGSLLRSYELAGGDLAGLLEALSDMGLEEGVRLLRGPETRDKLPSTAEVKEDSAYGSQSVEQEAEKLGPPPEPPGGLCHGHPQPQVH

NCI-H322M = assay: Anticancer activity against human NCI-H322M cells assessed as cell growth inhibition incubated for 48 hrs by SRB method; format: functional; how it was run: as §1
OVCAR-3 = assay: Anticancer activity against human OVCAR-3 cells assessed as cell growth inhibition incubated for 48 hrs by SRB method; format: functional; how it was run: as §1

SMILES: C=C1C(=O)O[C@H]2[C@H]1CC/C(COC(=O)NCc1ccc(OC)cc1)=C\CC[C@@]1(C)O[C@@H]21
- GI50 (CCRF-CEM): 0.26 µM
- GI50 (A549): 2.43 µM
- GI50 (HOP-62): 4.81 µM
- inhibition (OV-MD-231 [1]): Active
- inhibition (TMD-231): Active
- GI50 (HL-60(TB)): 0.26 µM
- GI50 (NCI-H226): 0.48 µM
- GI50 (HCC 2998): 0.51 µM
- GI50 (SW-620): 0.22 µM
- GI50 (SNB-19): 0.7 µM
- GI50 (SNB-75): 0.74 µM
- GI50 (MDA-MB-435): 0.42 µM
- GI50 (UACC-257): 1.52 µM
- GI50 (RXF 393): 0.27 µM
- GI50 (MDA-MB-468): 0.24 µM
- inhibition [2]: inactive
- IC50 (SUM149PT): < 1 µM
- inhibition [3]: Active
- inhibition [4]: Active
- inhibition [5]: Active
- inhibition (OV-MD-231 [6]): inactive
- inhibition [7]: inactive

SMILES: C=C1C(=O)O[C@H]2[C@H]1CC/C(COC(=O)NCCc1ccc(OC)cc1)=C\CC[C@@]1(C)O[C@@H]21
- GI50 (CCRF-CEM): 1.98 µM
- GI50 (A549): 13.2 µM
- GI50 (HOP-62): 12.2 µM
- GI50 (HL-60(TB)): 2.34 µM
- GI50 (NCI-H226): 4.11 µM
- GI50 (NCI-H322M): 12.6 µM
- GI50 (HCC 2998): 2.48 µM
- GI50 (SW-620): 2.51 µM
- GI50 (SNB-19): 8.65 µM
- GI50 (SNB-75): 4.09 µM
- GI50 (MDA-MB-435): 3.53 µM
- GI50 (UACC-257): 1.47 µM
- GI50 (RXF 393): 1.72 µM
- GI50 (MDA-MB-468): 1.55 µM

SMILES: C=C1C(=O)O[C@H]2[C@H]1CC/C(COC(=O)NCc1cc(OC)cc(OC)c1)=C\CC[C@@]1(C)O[C@@H]21
- GI50 (CCRF-CEM): 0.47 µM
- GI50 (A549): 2.58 µM
- GI50 (HOP-62): 3.06 µM
- GI50 (HL-60(TB)): 1.69 µM
- GI50 (NCI-H226): 2.02 µM
- GI50 (NCI-H322M): 4.72 µM
- GI50 (HCC 2998): 1.94 µM
- GI50 (SW-620): 1.12 µM
- GI50 (SNB-19): 5.32 µM
- GI50 (SNB-75): 1.99 µM
- GI50 (MDA-MB-435): 1.99 µM
- GI50 (UACC-257): 0.27 µM
- GI50 (OVCAR-3): 0.66 µM
- GI50 (RXF 393): 1.29 µM
- GI50 (MDA-MB-468): 0.58 µM

SMILES: C=C1C(=O)O[C@H]2[C@H]1CC/C(COC(=O)NCc1ccccc1OC)=C\CC[C@@]1(C)O[C@@H]21
- GI50 (CCRF-CEM): 0.48 µM
- GI50 (A549): 3.07 µM
- GI50 (HOP-62): 3.69 µM
- GI50 (HL-60(TB)): 1.61 µM
- GI50 (NCI-H226): 2.11 µM
- GI50 (HCC 2998): 1.82 µM
- GI50 (SW-620): 0.76 µM
- GI50 (SNB-19): 1.57 µM
- GI50 (SNB-75): 2.44 µM
- GI50 (MDA-MB-435): 1.7 µM
- GI50 (UACC-257): 1.35 µM
- GI50 (RXF 393): 1.27 µM
- GI50 (MDA-MB-468): 0.66 µM

— ChEMBL document CHEMBL5055631, “Antitumor properties of novel sesquiterpene lactone analogs as NFκB inhibitors that bind to the IKKβ ubiquitin-like domain (ULD)” (Eur J Med Chem, 2021)
